Test results from ChEMBL document CHEMBL4219193, “Synthesis, biological evaluation and molecular docking study of 1-amino-2-aroylnaphthalenes against prostate cancer” (Bioorg Med Chem Lett, 2018).
Activity calls are given as the source filed them. The calls are words filed in the database; no cut-off is given here.

Key:
Assay type in all cases: cell-based
[1] = biological target: RAC-gamma serine/threonine-protein kinase (Homo sapiens) (UniProt Q9Y243); experiment: Inhibition of AKT3 phosphorylation in human PC3 cells at 14 uM after 12 to 24 hrs by Western blot analysis
In short: (§1)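 Immunoblotting of PC-3 lysates for procaspase 8, procaspase 9 and phosphorylated Akt1, 2 and 3 after treatment at 14 µM, with samples collected at different time points.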

[2] = biological target: RAC-alpha serine/threonine-protein kinase (Homo sapiens) (UniProt P31749); experiment: Inhibition of AKT1 phosphorylation in human PC3 cells at 14 uM after 12 to 24 hrs by Western blot analysis; in short: as §1
[3] = biological target: RAC-beta serine/threonine-protein kinase (Homo sapiens) (UniProt P31751); experiment: Inhibition of AKT2 phosphorylation in human PC3 cells at 14 uM after 12 to 24 hrs by Western blot analysis; in short: as §1
Sequence of RAC-beta serine/threonine-protein kinase (Homo sapiens) (P31751 whole entry): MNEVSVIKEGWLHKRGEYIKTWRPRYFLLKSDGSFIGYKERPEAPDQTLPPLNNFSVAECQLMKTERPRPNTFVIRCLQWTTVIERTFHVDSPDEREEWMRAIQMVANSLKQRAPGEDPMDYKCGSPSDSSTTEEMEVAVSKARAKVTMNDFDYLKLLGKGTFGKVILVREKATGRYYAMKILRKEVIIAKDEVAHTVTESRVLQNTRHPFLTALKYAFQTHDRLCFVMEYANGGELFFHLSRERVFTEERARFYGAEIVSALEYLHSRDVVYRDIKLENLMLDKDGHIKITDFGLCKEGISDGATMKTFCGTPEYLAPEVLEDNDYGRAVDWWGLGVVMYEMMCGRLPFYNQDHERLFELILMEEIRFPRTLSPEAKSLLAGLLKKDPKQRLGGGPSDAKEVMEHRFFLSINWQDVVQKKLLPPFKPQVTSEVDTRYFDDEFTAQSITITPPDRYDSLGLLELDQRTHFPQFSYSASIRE

Sequence of RAC-alpha serine/threonine-protein kinase (Homo sapiens) (P31749 whole entry): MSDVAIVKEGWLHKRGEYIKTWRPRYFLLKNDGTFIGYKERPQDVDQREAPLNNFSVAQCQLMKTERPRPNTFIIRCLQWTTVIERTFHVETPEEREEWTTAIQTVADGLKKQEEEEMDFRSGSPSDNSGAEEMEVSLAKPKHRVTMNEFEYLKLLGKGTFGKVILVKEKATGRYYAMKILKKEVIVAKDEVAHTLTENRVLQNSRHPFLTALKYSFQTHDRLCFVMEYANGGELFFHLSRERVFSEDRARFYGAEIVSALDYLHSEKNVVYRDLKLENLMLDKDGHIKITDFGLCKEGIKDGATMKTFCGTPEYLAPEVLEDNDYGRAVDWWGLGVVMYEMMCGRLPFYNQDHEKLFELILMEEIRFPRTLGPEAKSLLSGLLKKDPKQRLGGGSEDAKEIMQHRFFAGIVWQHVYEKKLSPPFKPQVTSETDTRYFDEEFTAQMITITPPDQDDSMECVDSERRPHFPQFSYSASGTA
Sequence of RAC-gamma serine/threonine-protein kinase (Homo sapiens) (Q9Y243 whole entry): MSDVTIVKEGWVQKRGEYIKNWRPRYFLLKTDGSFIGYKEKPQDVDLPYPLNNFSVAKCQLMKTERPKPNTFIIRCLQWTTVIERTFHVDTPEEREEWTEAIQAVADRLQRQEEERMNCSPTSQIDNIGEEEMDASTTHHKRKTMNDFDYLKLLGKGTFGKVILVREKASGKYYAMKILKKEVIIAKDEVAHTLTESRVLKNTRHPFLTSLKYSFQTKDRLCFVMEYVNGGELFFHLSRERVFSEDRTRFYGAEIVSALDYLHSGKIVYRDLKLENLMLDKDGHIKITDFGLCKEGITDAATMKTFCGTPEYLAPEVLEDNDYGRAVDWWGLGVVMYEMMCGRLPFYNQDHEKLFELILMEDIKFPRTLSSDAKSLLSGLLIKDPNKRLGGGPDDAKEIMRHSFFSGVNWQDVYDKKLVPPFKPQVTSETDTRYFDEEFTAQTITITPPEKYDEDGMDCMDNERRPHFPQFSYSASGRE

- inhibition [1]: Active
- inhibition [2]: Active
- inhibition [3]: Active
SMILES: CSc1c(C(=O)c2ccc(Br)cc2)c(N)c2ccccc2c1C#N
